Measurements: publication PMC9398179 (Molecular Cancer Therapeutics, 2021)
“And” between values parts separate entries of the source, which are not always exact repeats. Equal entries are not always repeated. One block for each compound: values may come before it.

Key:
M-NFS-60 cells = assay: M-NFS-60 cell proliferation assay; format: cell-based, mouse; conditions: 1,000 ng/mL versus 10 ng/mL CSF1
TGCT patients = conditions: across all trials of pexidartinib in TGCT; cited from earlier work
[1] = Plasma protein binding, human plasma; format: in vitro ADME
[2] = system: human osteoclast precursors; assay: Osteoclast differentiation assay; format: cell-based; conditions: 240 h, read-out: IC50, osteoclast differentiation
Summary of the method: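 Human osteoclast precursors thawed into complete medium with 66 ng/mL RANKL and 33 ng/mL human CSF1. Plated at 2,500 cells/well onto serially diluted test compound in triplicate (0.1% DMSO final). Cultured 10 days at 37°C. Differentiation read as tartrate-resistant acid phosphatase activity in supernatant, absorbance at 550 nm.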

MC38 colorectal cancer = assay: MC38 syngeneic colorectal cancer model; format: in vivo, C57BL/6 mice
Summary of the method: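 Female C57BL/6 mice implanted s.c. in the lower right flank with 1×10^6 MC38 cells in PBS. Randomized at mean tumor 104 mm³ and dosed days 12–39: test compound 10 mg/kg oral daily (0.4% HPMC vehicle) plus isotype or anti-PD1 10 mg/kg i.p. twice weekly, n = 15. Five per group taken day 32, 2 h post-dose; fresh tumors analysed by flow cytometry (macrophages CD45/CD11b/F4/80).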

[3] = system: PC3 prostate cancer peritibial implant xenograft; assay: PC3 peritibial implant bone invasion xenograft model; format: in vivo, nude mice; conditions: 10 mg/kg once or twice daily, oral
Summary of the method: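 Male athymic nude mice acclimated 7 days, then implanted with 1×10^6 PC3 cells in serum-free MEM between tibia and fibula of the right leg. Randomized by body weight. Oral dosing began 6 h post-implant, days 1–32: 0.4% HPMC vehicle or test compound 10 mg/kg once or twice daily, n = 20 per group. Tumor burden = (length × width²)/2 from calipers, measured 2–3 times weekly.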

[4] = system: tenosynovial giant cell tumor (TGCT); assay: Phase I/II study DCC-3014-01-001; format: in vivo, human
hERG channel = hERG channel (Homo sapiens, UniProt Q12809); assay: Predictor hERG fluorescence polarization binding assay
[5] = system: cytochrome P450 (CYP) isoforms (all isoforms studied); assay: Cytochrome P450 inhibition, all isoforms studied; format: in vitro ADME
[6] = system: cytochrome P450 (CYP) isoforms; assay: Cytochrome P450 inhibition, all isoforms studied; format: in vitro ADME
[7] = Crossover pharmacokinetic study in dogs; format: in vivo, Beagle dogs
Summary of the method: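 Crossover design in 3 fasted male Beagle dogs. Single IV dose of 1 mg/kg in 20% Captisol / 25 mmol/L pH 2 phosphate buffer, or oral 3, 10 or 30 mg/kg in 0.4% HPMC. Plasma sampled at 0, 0.083 (IV only), 0.25, 0.5, 1, 2, 4, 6, 8, 12 and 24 h. Quantified by LC/MS.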

[8] = Crossover pharmacokinetic study in rats; format: in vivo, Sprague-Dawley rats
Summary of the method: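 Crossover design in 3 fasted male Sprague-Dawley rats. Single IV dose of 1 mg/kg in 20% Captisol / 25 mmol/L pH 2 phosphate buffer, or oral 10 mg/kg in 0.4% HPMC. Plasma sampled at 0, 0.083 (IV only), 0.25, 0.5, 1, 2, 4, 6, 8, 12 and 24 h and analysed by LC/MS.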

[9] = Plasma protein binding, mouse plasma; format: in vitro ADME
[10] = system: CSF1R signaling (phospho-ERK) in monocytes in human whole blood; assay: Whole blood phospho-ERK flow cytometry assay; format: cell-based; conditions: Monocyte, read-out: adjusted free IC50
Summary of the method: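 Whole blood from a healthy donor (K2EDTA) incubated with test compound in 100 µL aliquots for 4 h at 37°C, then stimulated with CSF1 10 ng/mL for 5 min. RBCs lysed and cells fixed, permeabilized on ice, and stained with anti-CD14-PE and anti-phospho-ERK1/2. Median phospho-ERK fluorescence measured in CD14⁺ cells, from 50,000 events in the WBC gate.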

CD68+ macrophages = CD68+ macrophages in rat tissues; format: in vivo, Sprague-Dawley rats; conditions: 15 mg/kg/day orally, 14 days
Summary of the method: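 Male Sprague-Dawley rats dosed orally for 14 days with 0.4% HPMC vehicle or test compound 15 mg/kg daily (5 per group). FFPE organ tissues stained for CD68 with DAPI counterstain. Five nonoverlapping fields imaged at 20× per tissue. Total cell counts and CD68⁺ cell density (cells/mm²) determined.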

[11] = Mouse pharmacokinetics after a single oral dose; format: in vivo, DBA/1 mice; conditions: 3.75 mg/kg single oral dose
MDR1 drug transporter = MDR1 drug transporter (Homo sapiens, UniProt P08183); assay: MDR1 transporter inhibition; format: in vitro ADME
[12] = Mouse pharmacokinetics at steady state; format: in vivo, DBA/1 mice; conditions: female, DBA/1, mouse, plasma, po, 3 mg/kg
[13] = system: CSF1-stimulated cFOS expression in mouse spleens; assay: Mouse PK/PD model, six daily oral doses; format: in vivo
[14] = 3 TGCT patients, cycle 2 day 1, trough and 4 hours after dose
[15] = male, beagle, dog, plasma, intravenous, 1 mg/kg
[16] = male, Sprague-Dawley, rat, plasma, intravenous, 1 mg/kg

Sequence of hERG channel (Q12809 whole entry, canonical isoform): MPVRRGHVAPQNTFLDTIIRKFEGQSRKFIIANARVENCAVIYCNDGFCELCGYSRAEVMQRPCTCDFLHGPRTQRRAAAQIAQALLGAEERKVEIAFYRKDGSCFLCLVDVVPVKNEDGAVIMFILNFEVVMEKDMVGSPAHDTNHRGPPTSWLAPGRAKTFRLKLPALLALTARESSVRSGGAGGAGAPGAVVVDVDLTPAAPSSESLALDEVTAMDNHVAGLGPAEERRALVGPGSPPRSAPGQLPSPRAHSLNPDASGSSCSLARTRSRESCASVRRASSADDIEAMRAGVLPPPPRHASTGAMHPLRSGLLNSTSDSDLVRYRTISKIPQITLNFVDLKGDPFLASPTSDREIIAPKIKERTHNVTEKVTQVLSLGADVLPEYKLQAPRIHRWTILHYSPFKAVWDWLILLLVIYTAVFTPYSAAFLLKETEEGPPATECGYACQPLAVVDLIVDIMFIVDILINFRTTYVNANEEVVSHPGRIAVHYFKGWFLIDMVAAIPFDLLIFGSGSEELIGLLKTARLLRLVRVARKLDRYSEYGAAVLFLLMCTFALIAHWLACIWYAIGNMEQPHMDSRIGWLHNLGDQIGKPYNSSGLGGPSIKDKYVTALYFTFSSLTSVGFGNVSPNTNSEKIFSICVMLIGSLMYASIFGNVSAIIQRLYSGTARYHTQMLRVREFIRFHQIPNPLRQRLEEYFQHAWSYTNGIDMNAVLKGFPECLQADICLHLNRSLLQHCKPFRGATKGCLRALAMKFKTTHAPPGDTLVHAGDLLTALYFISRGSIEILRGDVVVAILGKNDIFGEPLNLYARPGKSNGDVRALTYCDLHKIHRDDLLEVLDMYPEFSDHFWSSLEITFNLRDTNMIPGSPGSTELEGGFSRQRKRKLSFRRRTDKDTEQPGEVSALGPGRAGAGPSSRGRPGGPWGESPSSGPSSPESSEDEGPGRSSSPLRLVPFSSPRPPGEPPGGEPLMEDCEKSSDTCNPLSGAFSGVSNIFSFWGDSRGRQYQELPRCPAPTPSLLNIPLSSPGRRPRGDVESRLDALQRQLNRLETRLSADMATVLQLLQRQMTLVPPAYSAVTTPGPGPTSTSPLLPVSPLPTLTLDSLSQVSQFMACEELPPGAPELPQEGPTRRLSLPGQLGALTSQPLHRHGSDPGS
Sequence of MDR1 drug transporter (P08183 whole entry): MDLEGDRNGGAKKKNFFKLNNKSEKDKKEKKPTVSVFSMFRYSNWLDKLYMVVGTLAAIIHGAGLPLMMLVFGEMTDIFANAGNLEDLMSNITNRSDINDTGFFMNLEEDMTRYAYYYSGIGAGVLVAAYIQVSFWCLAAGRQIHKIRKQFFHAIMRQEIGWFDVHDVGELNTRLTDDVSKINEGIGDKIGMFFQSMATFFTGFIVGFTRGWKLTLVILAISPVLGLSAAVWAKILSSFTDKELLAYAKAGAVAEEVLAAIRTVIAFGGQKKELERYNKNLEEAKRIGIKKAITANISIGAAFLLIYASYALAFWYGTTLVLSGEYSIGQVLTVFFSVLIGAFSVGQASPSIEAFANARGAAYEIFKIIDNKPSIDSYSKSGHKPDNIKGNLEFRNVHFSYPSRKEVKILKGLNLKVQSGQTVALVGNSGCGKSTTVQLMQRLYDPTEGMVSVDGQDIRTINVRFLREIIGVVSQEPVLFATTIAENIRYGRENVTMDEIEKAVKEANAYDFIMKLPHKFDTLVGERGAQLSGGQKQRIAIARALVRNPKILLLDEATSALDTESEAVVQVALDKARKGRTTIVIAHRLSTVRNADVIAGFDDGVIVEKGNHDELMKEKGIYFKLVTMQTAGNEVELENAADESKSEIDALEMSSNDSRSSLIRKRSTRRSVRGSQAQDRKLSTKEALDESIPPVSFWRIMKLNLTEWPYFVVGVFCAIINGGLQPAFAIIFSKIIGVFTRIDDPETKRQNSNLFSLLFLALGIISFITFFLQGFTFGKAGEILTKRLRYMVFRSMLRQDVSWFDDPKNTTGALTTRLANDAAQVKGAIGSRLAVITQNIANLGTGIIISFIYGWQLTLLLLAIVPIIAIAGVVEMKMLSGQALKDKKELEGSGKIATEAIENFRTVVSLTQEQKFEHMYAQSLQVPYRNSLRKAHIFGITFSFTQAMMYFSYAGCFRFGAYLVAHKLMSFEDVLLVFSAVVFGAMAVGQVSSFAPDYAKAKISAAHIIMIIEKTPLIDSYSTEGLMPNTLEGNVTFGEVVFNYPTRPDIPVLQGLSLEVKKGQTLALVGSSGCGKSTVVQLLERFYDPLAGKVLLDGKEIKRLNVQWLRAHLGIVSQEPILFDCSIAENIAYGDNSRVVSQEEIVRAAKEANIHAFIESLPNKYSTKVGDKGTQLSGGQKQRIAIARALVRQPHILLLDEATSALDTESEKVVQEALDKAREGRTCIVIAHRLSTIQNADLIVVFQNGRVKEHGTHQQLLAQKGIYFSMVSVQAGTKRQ

- plasma protein binding ([1]; method and source not stated): > 99 % bound
SMILES: FC(F)(F)c1ccc(CNc2ccc(Cc3c[nH]c4ncc(Cl)cc34)cn2)cn1 [Pexidartinib, pexidartinib]
- loss of potency at high CSF1 ligand concentration (M-NFS-60 cells): 3.8 fold
- serious hepatic adverse events assessed as probably drug-related (TGCT patients): five

- IC50 [2]: 0.0093 µM
- average plasma concentration [4, 14]: approximately 500 ng/mL
- average plasma concentration (total drug) [4, 14]: ~ 1,200 nmol/L
- IC50 [5]: > 75 µM
- oral bioavailability ([7]; dogs, simple vehicle): ~ 30 % F
- Vd [7, 15]: 1.33 L/kg
- clearance [7, 15]: 2.5 mL/min/kg
- half-life [7, 15]: 6.8 h
- bound to proteins in plasma ([1]; human plasma, in vitro ultracentrifugation assay): approximately 96.5%
- Vd [8, 16]: 0.69 L/kg
- clearance [8, 16]: 0.5 mL/min/kg
- half-life [8, 16]: 14.2 h
- oral bioavailability ([8]; rats, 10 mg/kg oral versus 1 mg/kg IV): 76 % F
- bound in plasma [9]: approximately 97.2%
- IC50 [10]: ~0.014 µM
- AUC0–24 [11]: 28,987 ng*hour/mL
- IC50 (MDR1 drug transporter): 4.35 µM
- AUC(0-t) [12]: 49300 ng·h/mL
- EC50 ([13]; Mus musculus, po, read-out: free EC50): 0.012 µg/mL and 28 nM
SMILES: Cc1nc(-c2cnc(NC(C)C)n(C)c2=O)ccc1Oc1ccnc(-c2cnn(C)c2)c1 [Vimseltinib, vimseltinib]
- reduction of TAMs in the primary tumor (MC38 colorectal cancer; after 3 weeks of dosing, flow cytometry): > 6 fold
- tumor growth inhibition (%TGI) (MC38 colorectal cancer; day 32, vimseltinib 10 mg/kg orally every day, anti-PD1 10 mg/kg i.p. twice a week): 52%
- primary tumor growth [3]: not affected
- bone degradation (CT score 0–4) ([3]; to day 32, n = 20/cohort): statistically significant protection from bone degradation
- plasma CSF1 and IL34 levels ([4]; 3 patients with TGCT, cycle 2 day 1, 30 mg once a day for 5 days then 30 mg twice weekly): increases in CSF1 and IL34 levels
- change in tumor size (RECIST v1.1, MRI) ([4]; patient 2, right hip TGCT, after two cycles): −25%
- EC50 (hERG channel): > 25 µM
- EC20, hERG binding (hERG channel; in vitro binding assay): 19.4 µM
- time-dependent or metabolism-dependent inhibition of any CYP isoform [6]: no time-dependent or metabolism-dependent inhibition of any CYP isoform
- decrease in liver CD68+ macrophages (CD68+ macrophages; P < 0.0001): 68%
- decrease in colon CD68+ macrophages (CD68+ macrophages; P = 0.17): 47%
- inhibition of cFOS expression ([13]; 3 mg/kg, six daily doses, at 24 and 48 hours): approximately 50%
- inhibition of cFOS expression ([13]; 3 mg/kg, six daily doses, for 12 hours): ≥ 90%
- EC80 ([13]; all animals in the steady-state study): 1,700 ng/mL
- inhibition of cFOS expression ([13]; six daily oral doses of 1, 3, and 10 mg/kg): significantly inhibited cFOS expression
